In the library only some 2.9% were active in any assay of this set; here they are far more common.
AI-2 QS modul = modulates the Vibrio harveyi AI-2 quorum sensing system; 300,000 compounds, 0.4% hits; AID 2094; Vibrio harveyi JMH597 AI-2 luminescence/OD600 ratio, 9 h; stronger effect = lower value; strain lacks LuxN and CqsS sensors; 0 = neutral-control median; activity change, % at 7.5 µM; in the data active = activity change below about -75%, passing the limit was not always enough; inconclusive = no clear call, values can overlap the other calls;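 also: luminescence divided by OD600 gain over 9 h not by final OD600 alone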
Runt-SMMHC FRET = inhibitors of human RUNX1 Runt domain binding to CBFb-SMMHC; 220,000 compounds, 0.74% hits; inhibition, % at 20 µM; Q01196+Q13951; Cerulean-Runt/Venus-CBFb-SMMHC FRET ratio 530/480, 1 h;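 active = mean inhibition across duplicate retests at 20 µM reaching about 50%, limit read from the data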;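 also: 0% = DMSO wells and 100% = wells with excess untagged CBFb-SMMHC; inhibitors lower the FRET ratio by blocking Runt binding to CBFb-SMMHC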
Target sequence (Q01196 whole entry, looked up, the tested form may be a part): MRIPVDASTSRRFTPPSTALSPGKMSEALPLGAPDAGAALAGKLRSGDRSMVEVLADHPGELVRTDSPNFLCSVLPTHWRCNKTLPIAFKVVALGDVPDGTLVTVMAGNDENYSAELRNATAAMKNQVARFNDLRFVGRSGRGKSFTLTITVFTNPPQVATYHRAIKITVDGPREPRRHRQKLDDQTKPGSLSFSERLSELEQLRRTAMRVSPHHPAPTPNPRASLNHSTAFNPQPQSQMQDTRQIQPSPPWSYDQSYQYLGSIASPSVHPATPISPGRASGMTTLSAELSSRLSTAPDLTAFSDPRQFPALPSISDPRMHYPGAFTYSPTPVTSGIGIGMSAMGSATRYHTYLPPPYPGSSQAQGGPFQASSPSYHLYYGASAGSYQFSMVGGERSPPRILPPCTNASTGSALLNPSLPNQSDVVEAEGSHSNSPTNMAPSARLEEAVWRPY
Target sequence (Q13951 whole entry, looked up, the tested form may be a part): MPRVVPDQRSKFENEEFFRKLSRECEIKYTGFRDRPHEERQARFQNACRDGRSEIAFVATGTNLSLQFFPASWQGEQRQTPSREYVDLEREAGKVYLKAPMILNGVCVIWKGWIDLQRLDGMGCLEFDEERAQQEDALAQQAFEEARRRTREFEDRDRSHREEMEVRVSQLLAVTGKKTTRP
Runt-CBFb FRET = inhibitors of human RUNX1 Runt domain binding to CBFb. Q01196+Q13951. Cerulean-Runt/Venus-CBFb FRET ratio 530/480, 1 h. inhibition, % at 20 µM. 220,000 compounds, 0.46% hits. AID 1496;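 active = inhibition over about 50% at 20 µM in the single-dose screen, limit read from the data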;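 also: 0% = DMSO wells and 100% = excess unlabeled CBFb competitor control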
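Schedule: protein complex preformed 1 h, compound exposure 1 h, room temperature, dark; test system: Cerulean-labeled Runt domain protein; amount: 100 nM per protein; buffer or medium: Tris 50 mM pH 7.5, KCl, K2SO4, 0.01% BSA; read-out: loss of energy transfer signal; detection: FRET fluorescence; controls: 5 µM unlabeled CBFb as full-inhibition high control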
Wee1 degr inh = human Wee1 degradation inhibition, primary screen. reporter increase, % at 5 µM. HeLa Luc-Wee1K328M stability, luciferase luminescence; 100% = proteasome inhibitor MG132 effect. 220,000 compounds, 1.2% hits. AID 1321;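 active = activation above the mean of all tested compounds plus 3 SD, set per screening run, cut at about 8.8% in these data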;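 also: cells exposed to compound for 20 h before luminescence read; 0% = DMSO alone and 100% = MG132 at 30 µM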
RanGTP-Impb inh = inhibitors of RanGTP-importin-beta interaction, primary screen, biochemical, FRET, CFP-Ran, YFP-importin-beta, homogeneous; cell-free CFP-Ran/YFP-importin-beta FRET ratio; inhibition, % (no concentration beside the values); 300,000 compounds, 1.1% hits; AID 2216;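 active = more than half of the replicate wells show a fall in the fluorescence ratio signal beyond about 16%, limit read from the data, passing the limit was not always enough; inconclusive = exactly half of the replicate wells pass the set limit; inactive = fewer than half of replicates pass the limit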;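 also: 0% = DMSO wells and 100% = Ran loaded with GDP instead of GTP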
proKLK7 act = activates the human kallikrein-7 zymogen. activation, % at 7 µM. purified proKLK7, EDANS-DABCYL substrate fluorescence; 100% is mature enzyme control, 0% vehicle. 370,000 compounds, 0.9% hits;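 active = activation above the mean of all tested compounds plus 3 SD, computed per campaign excluding outliers beyond control limits, cut at about 13% in these data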
KLK7 act conf = confirmation of human kallikrein-7 zymogen activators; AID 686949; 3,200 compounds, 68% hits; activation, % at 7 µM; purified proKLK7, EDANS-DABCYL substrate fluorescence; scaled: vehicle 0, mature enzyme 100; shares compounds with proKLK7 act;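 active = activation, as change over the incubation, above the mean of all tested compounds plus 3 SD, cut at about 13% in these data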
EDANS interfere = optically interferes with EDANS-DABCYL signal, flagging KLK7 hits | activation, % at 7 µM | shares compounds with proKLK7 act | EDANS-DABCYL substrate fluorescence interference, no enzyme, 4 h; solvent 0%, active enzyme control 100% | AID 686952 | 3,200 compounds, 80% hits;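 active = activation above the all-compound mean plus 3 SD, ignoring values outside control-based bounds, cut at about 4.8% in these data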;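 also: value is the 4 h activation minus the activation read at time zero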
K7 EDANS ctr = counter-screen for kallikrein-7 activators: EDANS-DABCYL interference, dose response | shares compounds with proKLK7 act | EDANS-DABCYL peptide fluorescence interference, no enzyme | EC50, µM | 250 compounds, 20% hits;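 active = compounds that raise the fluorescence signal in this interference counterscreen, with EC50 at or below 10 µM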;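 also: intact quenched peptide substrate alone read at 355 nm excitation and 520 nm emission; signal is fluorescence gain from T0 to T4 after four hours at room temperature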
An asterisk follows results filed as active; ? = inconclusive; . = not tested or not shown.

SMILES | AI-2 QS modul | Runt-SMMHC FRET | Runt-CBFb FRET | Wee1 degr inh | RanGTP-Impb inh | proKLK7 act | KLK7 act conf | EDANS interfere | others
COc1ccc(-n2c(O)c(/C=N/NS(=O)(=O)c3ccc(C)cc3)c3ccccc3c2=O)cc1OC | 46 | -68 | -12 | -3 | 0 | 48* | 0 | 0
COc1cc(C=NNc2ccccc2)ccc1OC(=O)c1ccccc1 | . | . | . | . | . | 0 | . | .
COC(=O)c1nc2nc(-c3cccs3)cc(C(F)(F)F)n2n1 | 8 | 30 | 8 | -1 | 3 | 205* | 63* | 67*
CCC(=O)N1CCC1(C)C(=O)Nc1nccs1 (configuration not stated) | . | . | . | . | . | 0 | . | .
O=C1c2ccccc2NC(c2ccccn2)N1c1ccccc1F (configuration not stated) | 12 | 26 | 2 | 0 | 5 | 18* | 22* | 22*
CCOC(=O)c1c(-c2ccccc2)oc2ccc(OCC(=O)NNC(=O)CCCC(=O)O)cc12 | 44 | . | . | . | 6 | 13* | -24 | -37
COc1ccc(O)c(C(=O)CC(=O)c2ccc(F)cc2)c1 | 47 | 3 | 2 | -5 | ? | 8 | . | .
CC(C)CCNC(=O)CCc1nnc2ccc(N3CCC(C)CC3)nn12 | 20 | . | . | . | 0 | 1 | . | .
CC(C)(C)C(=O)Cn1ncc(Br)c(Br)c1=O | 0 | 2 | 2 | 0 | 7 | 0 | . | .
C[C@H](CO)N1C[C@H](C)[C@H](CN(C)Cc2cccc(O)c2)OCc2ccccc2-c2c(n(C)c3ccccc23)C1=O | . | . | . | . | . | 0 | . | .
COc1cc2c3nnc(-c4ccc(F)cc4)c-3cn(Cc3ccc(F)cc3)c2cc1OC | 35 | 1 | -12 | 0 | -43 | 13* | -5 | -7
CSc1nc2nc(Cl)c(Cl)nc2[nH]1 | . | . | . | . | . | 26* | 45* | 46*
COCCn1nnnc1C(c1cc2cccc(C)c2[nH]c1=O)N1CCN(c2ccccc2F)CC1 (configuration not stated) | 24 | 1 | 10 | 1 | 1 | 20* | 17* | 17*
COC(=O)COc1ccc(-c2ccccc2)cc1C=O | 38 | -8 | . | 1 | 3 | 14* | -12 | -16
Cc1cc(C(=O)COc2ccc3ccc(=O)oc3c2)c(C)n1Cc1cccs1 | 29 | 31 | 27 | -2 | 3 | 78* | 73* | 89*
CC(C)c1ccc(S(=O)(=O)c2cc3cc(Br)ccc3oc2=O)cc1 | -32 | -30 | -10 | -3 | 4 | 0 | . | .
CCCN1CCN(CCCNC(=O)c2ccccc2NC(=O)C2=C(C)OCCS2)CC1 | 33 | . | . | . | 5 | 0 | . | .
CCOC(=O)N1CC=C2C(C#N)=C(N)C(C#N)(C#N)[C@H](c3ccccc3OCC)[C@H]2C1 | 25 | -1 | 0 | -1 | 3 | 11 | . | .
Nc1ccc(-n2c(N)c(C(=O)NCc3ccc4c(c3)OCO4)c3nc4ccccc4nc32)cc1 | 25 | . | . | 0 | 1 | -8 | . | .
CCCC[n+]1c2ccccc2cc2ccccc21 | 7 | . | . | . | 150* | 65* | 70* | 74*
O=C1c2ccccc2NC2(CCCC2)N1NS(=O)(=O)c1ccccc1 | 5 | 9 | 2 | -2 | 4 | 37* | 31* | 28*

Screening data (PubChem)
